How the values were obtained:
Format in all cases: cell-based
P2X purinoceptor 4 = biological target: T1, P2X purinoceptor 4 (Homo sapiens, UniProt Q99571); test: Antagonist activity at human P2X4 receptor expressed in human 1321N1 cells assessed as inhibition of ATP-induced cytosolic calcium influx preincubated for 30 mins followed by ATP addition by Fluo-4 AM dye-based fluorescence assay
T1 sequence (Q99571 whole entry): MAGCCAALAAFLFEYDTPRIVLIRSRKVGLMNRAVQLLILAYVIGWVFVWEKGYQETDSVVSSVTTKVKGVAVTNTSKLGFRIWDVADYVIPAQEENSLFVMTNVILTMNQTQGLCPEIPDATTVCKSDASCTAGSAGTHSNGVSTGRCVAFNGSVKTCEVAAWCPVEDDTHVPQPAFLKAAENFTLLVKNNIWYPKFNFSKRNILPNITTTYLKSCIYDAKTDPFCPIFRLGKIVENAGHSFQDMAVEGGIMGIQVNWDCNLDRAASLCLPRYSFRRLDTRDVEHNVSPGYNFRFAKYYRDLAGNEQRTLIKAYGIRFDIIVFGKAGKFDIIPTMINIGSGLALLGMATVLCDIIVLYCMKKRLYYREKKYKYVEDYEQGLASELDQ
In short: (§1)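 Human P2X4 stably transfected into 1321N1 astrocytoma cells. Inhibition of ATP-induced calcium influx measured as in earlier work. Compounds were first screened at a single high concentration, chosen according to their solubility.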

[1] = biological target: T2, P2X purinoceptor 4 (Homo sapiens) (UniProt Q99571); test: Antagonist activity at human P2X4 receptor expressed in human 1321N1 cells assessed as inhibition of ATP-induced cytosolic calcium influx at 300 uM preincubated for 30 mins followed by ATP addition by Fluo-4 AM dye-based fluorescence assay; in short: as §1
T2 sequence (whole entry): T1 sequence (Q99571 whole entry)

[2] = biological target: T2, P2X purinoceptor 4 (Homo sapiens); test: Antagonist activity at human P2X4 receptor expressed in human 1321N1 cells assessed as inhibition of ATP-induced cytosolic calcium influx at 100 uM preincubated for 30 mins followed by ATP addition by Fluo-4 AM dye-based fluorescence assay; in short: as §1
[3] = biological target: T2, P2X purinoceptor 4 (Homo sapiens); test: Antagonist activity at human P2X4 receptor expressed in human 1321N1 cells assessed as inhibition of ATP-induced cytosolic calcium influx at 10 uM preincubated for 30 mins followed by ATP addition by Fluo-4 AM dye-based fluorescence assay; in short: as §1
[4] = biological target: T2, P2X purinoceptor 4 (Homo sapiens); test: Antagonist activity at human P2X4 receptor expressed in human 1321N1 cells assessed as inhibition of ATP-induced cytosolic calcium influx at 20 uM preincubated for 30 mins followed by ATP addition by Fluo-4 AM dye-based fluorescence assay; in short: as §1

NC(=O)N1c2ccccc2C=Cc2cc(O)ccc21
IC50 (P2X purinoceptor 4): 146 µM | inhibition [1]: 82%

O=C(NCCc1ccccc1)N1c2ccccc2C=Cc2ccccc21
IC50 (P2X purinoceptor 4): 36.2 µM | inhibition [2]: 107%

CNC1=Cc2ccccc2N(C(N)=O)c2ccccc21
IC50 (P2X purinoceptor 4): 36.9 µM | inhibition [2]: 80%

C1=Cc2ccccc2N(Cc2ccccc2)c2ccccc21
IC50 (P2X purinoceptor 4): > 100 µM | inhibition [2]: 34%

NC(=O)N1c2ccccc2C2OC2c2ccccc21 (stereo not given) [CARBAMAZEPINE EPOXIDE]
IC50 (P2X purinoceptor 4): > 10 µM | inhibition [3]: 1%

O=C(N1CCC(O)CC1)N1c2ccccc2C=Cc2ccccc21
IC50 (P2X purinoceptor 4): > 100 µM

COc1ccc2c(c1)N(C(N)=O)c1ccccc1C=C2
IC50 (P2X purinoceptor 4): > 100 µM | inhibition [2]: 30%

NC(=O)N1c2ccccc2CC(O)c2ccccc21 (racemic) [LICARBAZEPINE]
IC50 (P2X purinoceptor 4): > 100 µM | inhibition [2]: 28%

O=C(NC1CCC(O)CC1)N1c2ccccc2C=Cc2ccccc21 (stereo not given)
IC50 (P2X purinoceptor 4): > 20 µM | inhibition [4]: 0%

CN(C)CCCNC(=O)N1c2ccccc2C=Cc2ccccc21
IC50 (P2X purinoceptor 4): 100 µM | inhibition [2]: 54%

O=C(NCc1ccccc1)N1c2ccccc2C=Cc2ccccc21
IC50 (P2X purinoceptor 4): 78.9 µM | inhibition [2]: 75%

O=C(N1CCOCC1)N1c2ccccc2C=Cc2ccccc21
IC50 (P2X purinoceptor 4): ≥ 100 µM | inhibition [2]: 50%

NC1CCC(NC(=O)N2c3ccccc3C=Cc3ccccc32)CC1 (stereo not given)
IC50 (P2X purinoceptor 4): > 10 µM | inhibition [3]: 11%

NC(=O)N1c2ccccc2C=Cc2ccc(C(F)(F)F)cc21
IC50 (P2X purinoceptor 4): 54.6 µM | inhibition [2]: 72%

NC(=O)N1c2ccccc2C=Cc2ccccc21 [CARBAMAZEPINE]
IC50 (P2X purinoceptor 4): > 100 µM | inhibition [2]: 35%

CC(C)COC(=O)N1c2ccccc2C=Cc2ccccc21
IC50 (P2X purinoceptor 4): 100 µM | inhibition [2]: 58%

CCOC1Cc2ccccc2N(C(N)=O)c2ccccc21 (racemic)
IC50 (P2X purinoceptor 4): > 100 µM | inhibition [2]: 17%

O=C(Nc1ccccc1)N1c2ccccc2C=Cc2ccccc21
IC50 (P2X purinoceptor 4): 100 µM | inhibition [2]: 49%

CN(C)C(=O)N1c2ccccc2C=Cc2ccccc21
IC50 (P2X purinoceptor 4): ≥ 100 µM | inhibition [2]: 49%

NC(=O)N1c2ccccc2C=C(N)c2ccccc21
IC50 (P2X purinoceptor 4): > 10 µM | inhibition [3]: 12%

COc1ccc(CCNC(=O)N2c3ccccc3C=Cc3ccccc32)cc1
IC50 (P2X purinoceptor 4): 27.4 µM | inhibition [2]: 83%

O=C(Nc1ccncc1)N1c2ccccc2C=Cc2ccccc21
IC50 (P2X purinoceptor 4): > 100 µM | inhibition [2]: 30%

O=C(N(CCO)CCO)N1c2ccccc2C=Cc2ccccc21
IC50 (P2X purinoceptor 4): > 100 µM | inhibition [2]: 2%

CC(C)NC(=O)N1c2ccccc2C=Cc2ccccc21
IC50 (P2X purinoceptor 4): 19.2 µM | inhibition [2]: 47%

Cc1ccc2c(c1)N(C(N)=O)c1ccccc1C=C2
IC50 (P2X purinoceptor 4): > 100 µM | inhibition [2]: 21%

CCCCNC(=O)N1c2ccccc2C=Cc2ccccc21
IC50 (P2X purinoceptor 4): ≥ 100 µM | inhibition [2]: 49%

CC(=O)O[C@H]1Cc2ccccc2N(C(N)=O)c2ccccc21 [ESLICARBAZEPINE ACETATE]
IC50 (P2X purinoceptor 4): > 20 µM | inhibition [4]: 25%

COC(=O)N1c2ccccc2C=Cc2ccccc21
IC50 (P2X purinoceptor 4): 100 µM | inhibition [2]: 51%

CN1CCC(NC(=O)N2c3ccccc3C=Cc3ccccc32)CC1
IC50 (P2X purinoceptor 4): ≥ 100 µM | inhibition [2]: 56%

NC(=O)N1c2ccccc2C=Cc2c1ccc1ccccc21
IC50 (P2X purinoceptor 4): 51.4 µM | inhibition [2]: 91%

NC(=O)N1c2ccccc2CC(=O)c2ccccc21 [OXCARBAZEPINE]
IC50 (P2X purinoceptor 4): > 10 µM | inhibition [3]: 10%

O=C(OCc1ccccc1)N1c2ccccc2C=Cc2ccccc21
IC50 (P2X purinoceptor 4): 6.02 µM | inhibition [3]: 73%

NC(=O)N1c2ccccc2C=Cc2ccc(F)cc21
IC50 (P2X purinoceptor 4): > 100 µM | inhibition [2]: -2%

NC(=O)N1c2ccccc2C=Cc2cc(F)ccc21
IC50 (P2X purinoceptor 4): > 100 µM | inhibition [2]: 11%

COC1=Cc2ccccc2N(C(N)=O)c2ccccc21
IC50 (P2X purinoceptor 4): > 100 µM | inhibition [2]: 34%

CC(C)N(C(=O)c1cccc2c1Nc1ccccc1C=C2)C(C)C
IC50 (P2X purinoceptor 4): 30.6 µM | inhibition [2]: 74%

NC(=O)N1c2ccccc2C=Cc2ccc(O)cc21
IC50 (P2X purinoceptor 4): 72.8 µM | inhibition [1]: 99%

CNC(=O)N1c2ccccc2C=Cc2ccccc21
IC50 (P2X purinoceptor 4): ≥ 100 µM | inhibition [2]: 47%

CC(C)(C)NC(=O)N1c2ccccc2C=Cc2ccccc21
IC50 (P2X purinoceptor 4): 13.8 µM | inhibition [2]: 92%

NC(=O)N1c2ccccc2CCc2ccccc21
IC50 (P2X purinoceptor 4): > 100 µM | inhibition [2]: 35%

CN(C)CCN(C)C(=O)N1c2ccccc2C=Cc2ccccc21
IC50 (P2X purinoceptor 4): ≥ 100 µM | inhibition [2]: 42%

CCN(CC)C(=O)N1c2ccccc2C=Cc2cccc(C(=O)N(C(C)C)C(C)C)c21
IC50 (P2X purinoceptor 4): 52.5 µM

O=C(c1ccccc1)N1c2ccccc2C=Cc2ccccc21
IC50 (P2X purinoceptor 4): 23.3 µM | inhibition [2]: 75%

CCN(CC)C(=O)N1c2ccccc2C=Cc2ccncc21
IC50 (P2X purinoceptor 4): 100 µM | inhibition [2]: 52%

CC(=O)N1c2ccccc2C=Cc2ccccc21
IC50 (P2X purinoceptor 4): > 100 µM | inhibition [2]: 39%

CN(C)c1ccc2c(c1)N(C(N)=O)c1ccccc1C=C2
IC50 (P2X purinoceptor 4): 15.3 µM | inhibition [2]: 39%
